Common to all, as to type: functional, organism-based
Assay [1] has as its system Haemonchus contortus. Description: In vitro anthelmintic activity against Haemonchus contortus after 24 hr of incubation using larval mobility assay; NA denotes <50% inhibition of […] at 100 ppm. A digest of the protocol:
(§1)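 H. contortus L3 larvae (30–40/well) exposed to compound at 27 °C for 2 or 24 h, then moved to an insert with a 40 µm nylon mesh under 2% low melt agar. After a further 4 h, larvae that migrated through the barrier were counted. EC50 from 2-fold serial dilutions, 200 to 0.2 µM. Primary screen at 100 ppm, 24 h; >50% motility inhibition counted as active.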

The subject of assay [2] is Haemonchus contortus. The assay can be described thus: In vitro anthelmintic activity against Haemonchus contortus after 2 hr of incubation using larval mobility assay. Summed up: (§2)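 L3 larvae (30–40/well) incubated with compound at 27 °C for 2 or 24 h, then moved to an insert whose wells have a nylon mesh (40 µm pores) under 2% low-melt agar. After 4 h more, larvae that migrated through the barrier were counted. Primary screen at 100 ppm, with >50% motility inhibition counted as active. EC50 from 2-fold serial dilutions, 200 to 0.2 µM.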

For assay [3], the system named is Haemonchus contortus. Description: In vitro anthelmintic activity against Haemonchus contortus after 24 hr of incubation using larval mobility assay. A digest of the protocol: as §2
The subject of assay [4] is Haemonchus contortus. The assay can be described thus: In vitro anthelmintic activity against Haemonchus contortus after 2 hr of incubation using larval mobility assay; NA denotes <50% inhibition of mortality at 100 ppm. A digest of the protocol:
as §1

Each structure is given as a SMILES string.

As for `CSc1nc(-c2ccc(F)cc2)c[nH]1`, the EC50 result with Haemonchus contortus [1] is given as “Not Active”.
`CSc1scc(-c2ccc(F)cc2)c1[N+](=O)[O-]`: in the assay with Haemonchus contortus [1], the concentration for a half-maximal effect (EC50) result was “Not Active”.
For the compound `CCSc1cc(-c2ccc(F)c(F)c2)cs1`, the results for the EC50 in the assay with Haemonchus contortus [2] and in the assay with Haemonchus contortus [3] were greater than 200 µM and 80 µM, respectively.
Taken in the same sequence, the figures for `CSc1scc(-c2ccc(F)cc2)c1C#N` were greater than 200 µM and 28 µM.
`CSc1cc(-c2ccc(F)cc2)co1`: in the assay with Haemonchus contortus [1], the half-maximal effective concentration (EC50) result was “Not Active”.
With `CCSc1scc(-c2ccc(F)cc2)c1C#N`, the EC50 in the assay with Haemonchus contortus [2] was greater than 200 µM; in the assay with Haemonchus contortus [3], 6 µM.
`c1ccc([C@H]2CN3CCSC3=N2)cc1` [LEVAMISOLE]: the results for the concentration for a half-maximal effect (EC50) in the assay with Haemonchus contortus [2] and in the assay on Haemonchus contortus [3] were 18 µM and 15 µM, respectively.
Turning to `CSc1nc(-c2ccc(F)cc2)cn1C`, the concentration for a half-maximal effect (EC50) result in the assay with Haemonchus contortus [1] is “Not Active”.
Regarding `CNc1scc(-c2ccc(F)cc2)c1C#N`, in the assay on Haemonchus contortus [1], the EC50 entry was “Not Active”.
As to `CSc1c(C#N)c(-c2ccc(F)cc2)cn1C`, the results for the EC50 in the assay on Haemonchus contortus [2] and in the assay on Haemonchus contortus [3] were greater than 200 µM and 175 µM, respectively.
In the case of `CCSc1cc(-c2ccc([N+](=O)[O-])cc2)cs1`, the EC50 in the assay on Haemonchus contortus [2] was 193 µM; in the assay on Haemonchus contortus [3] it was 15 µM.
Taken in the same sequence, the figures for `CCSc1cc(-c2ccc(F)cc2)cs1` were greater than 200 µM and 12 µM.
Taken in the same sequence, the figures for `CCSc1cc(-c2cccc(C#N)c2)cs1` were greater than 200 µM and 189 µM.
For the compound `CCSc1cc(-c2cccnc2)cs1`, the concentration giving a half-maximal response (EC50) in the assay on Haemonchus contortus [2] was determined as 46 µM; in the assay with Haemonchus contortus [3], 33 µM.
As for `CSc1ccc(-c2ccc(F)cc2)cc1C#N`, the EC50 result with Haemonchus contortus [1] was “Not Active”.
Consider `CNc1nc(-c2ccc(F)cc2)cs1`, for which the figures for the EC50 in the assay with Haemonchus contortus [2] and in the assay on Haemonchus contortus [3] were 98 µM and 64 µM, respectively.
On to `CC(=O)c1cc(-c2ccc(F)cc2)cs1`, for which the EC50 result with Haemonchus contortus [1] is listed as “Not Active”.
Consider `CSc1nc(-c2ccccc2)cs1`, for which the concentration giving a half-maximal response (EC50) in the assay with Haemonchus contortus [2] was 82 µM; with Haemonchus contortus [3] it was 190 µM.
The matching figures for `CCSc1nc(-c2ccccc2)cs1`: greater than 200 µM and 32 µM.
Taken in the same sequence, the figures for `CSc1cc(-c2ccc(F)cc2)cs1` were greater than 200 µM and 68 µM.
Taken in the same sequence, the figures for `CCSc1cc(-c2cccs2)cs1` were greater than 200 µM and 161 µM.
As for `CCNc1nc(-c2ccccc2)cs1`, the figures for the EC50 in the assay with Haemonchus contortus [2] and in the assay on Haemonchus contortus [3] were 162 µM and 102 µM, respectively.
With `CCOc1scc(-c2ccc(F)cc2)c1C#N`, the EC50 result with Haemonchus contortus [1] is “Not Active”.
As for `CCSc1c(C#N)c(-c2ccc(F)cc2)cn1C`, the EC50 entry with Haemonchus contortus [4] and in the assay on Haemonchus contortus [1] was “Not Active” in each case.
As for `CSc1ccc(-c2ccc(F)cc2)cc1`, the half-maximal effective concentration (EC50) result with Haemonchus contortus [1] is recorded as “Not Active”.
Still for that read-out and setting: with `CSc1cccc(-c2ccc(F)cc2)c1` the entry was “Not Active”.
Same read-out and setting: with `CS(=O)(=O)c1scc(-c2ccc(F)cc2)c1C#N` the entry was “Not Active”; with `N#Cc1cscc1-c1ccc(F)cc1`, “Not Active”; with `CCc1cc(-c2ccc(F)cc2)cs1`, “Not Active”.
On to `CCSc1cc(-c2ccccc2)cs1`, for which the EC50 result in the assay with Haemonchus contortus [1] is on record as “Not Active”.
Still for that read-out and setting: with `N#Cc1c(-c2ccc(F)cc2)csc1N` the entry was “Not Active”.
For the compound `CSc1scc(-c2ccc(F)cc2)c1Br`, the results for the EC50 with Haemonchus contortus [2] and with Haemonchus contortus [3] were greater than 200 µM and 17 µM, respectively.
On to `CNc1nc(-c2ccccc2)cs1`, for which the EC50 with Haemonchus contortus [2] was found to be 46 µM; with Haemonchus contortus [3], 65 µM.

The values are drawn from ChEMBL document CHEMBL1137134, “Novel thiophenes and analogues with anthelmintic activity against Haemonchus contortus” (Bioorg Med Chem Lett, 2004).
